Test results reported in publication PMC10925177 (bioRxiv, 2024).

Columns and labels:
GLP [1] = biological target: T1, GLP (Homo sapiens, UniProt Q9H9B1); experiment: Western blot of GLP protein levels in cancer cells; format: cell-based; conditions: 24 h, WB
T1 sequence (Q9H9B1 1-1298): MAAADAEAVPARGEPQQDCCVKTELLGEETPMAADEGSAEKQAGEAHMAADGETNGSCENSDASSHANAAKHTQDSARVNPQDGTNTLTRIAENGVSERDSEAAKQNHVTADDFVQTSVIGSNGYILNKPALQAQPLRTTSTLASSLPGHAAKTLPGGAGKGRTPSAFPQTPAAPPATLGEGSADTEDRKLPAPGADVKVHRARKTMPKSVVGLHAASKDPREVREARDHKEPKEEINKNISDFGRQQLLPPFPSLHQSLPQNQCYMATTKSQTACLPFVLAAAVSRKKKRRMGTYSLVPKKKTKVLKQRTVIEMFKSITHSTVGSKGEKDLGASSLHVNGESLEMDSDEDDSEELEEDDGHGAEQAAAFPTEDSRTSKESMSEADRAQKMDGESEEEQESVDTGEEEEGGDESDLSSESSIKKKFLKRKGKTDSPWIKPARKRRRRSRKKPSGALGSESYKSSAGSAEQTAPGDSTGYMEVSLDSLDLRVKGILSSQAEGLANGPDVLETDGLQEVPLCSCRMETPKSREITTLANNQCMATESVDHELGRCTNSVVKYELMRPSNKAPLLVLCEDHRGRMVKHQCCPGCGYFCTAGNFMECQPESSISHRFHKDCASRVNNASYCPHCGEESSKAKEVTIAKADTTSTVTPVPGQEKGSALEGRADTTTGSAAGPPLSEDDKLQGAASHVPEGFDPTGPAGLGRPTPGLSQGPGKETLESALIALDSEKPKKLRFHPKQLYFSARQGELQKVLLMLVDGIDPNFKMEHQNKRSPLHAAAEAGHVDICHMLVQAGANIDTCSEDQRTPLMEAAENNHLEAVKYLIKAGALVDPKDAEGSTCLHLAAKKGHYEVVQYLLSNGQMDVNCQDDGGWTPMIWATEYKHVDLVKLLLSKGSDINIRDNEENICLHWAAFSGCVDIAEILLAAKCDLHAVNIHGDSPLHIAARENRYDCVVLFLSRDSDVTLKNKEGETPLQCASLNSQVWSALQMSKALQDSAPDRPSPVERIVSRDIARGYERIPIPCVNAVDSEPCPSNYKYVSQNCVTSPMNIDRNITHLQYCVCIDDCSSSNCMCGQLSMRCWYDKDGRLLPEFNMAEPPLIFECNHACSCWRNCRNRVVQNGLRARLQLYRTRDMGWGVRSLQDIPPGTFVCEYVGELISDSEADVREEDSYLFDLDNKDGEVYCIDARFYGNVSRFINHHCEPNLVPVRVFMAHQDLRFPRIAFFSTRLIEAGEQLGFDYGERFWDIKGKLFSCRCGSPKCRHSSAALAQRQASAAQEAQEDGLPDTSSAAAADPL
In short: (§1)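 Cells (22Rv1, K562, H1299) were treated for 24 h at the indicated concentrations; 22Rv1 time courses were run at 3 μM. Cells were lysed in RIPA with protease inhibitors, and 10–30 μg of protein was resolved by SDS-PAGE and transferred to PVDF. Blots were probed overnight at 4 °C, with vinculin/β-actin as loading controls. Band intensity was normalised to DMSO, with n = 2 independent experiments (mean ± SD).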

G9a [2] = biological target: T2, G9a (Homo sapiens, UniProt Q96KQ7); experiment: Western blot of G9a protein levels in cancer cells; format: cell-based; conditions: 24 h, WB
T2 sequence (Q96KQ7 1-1210): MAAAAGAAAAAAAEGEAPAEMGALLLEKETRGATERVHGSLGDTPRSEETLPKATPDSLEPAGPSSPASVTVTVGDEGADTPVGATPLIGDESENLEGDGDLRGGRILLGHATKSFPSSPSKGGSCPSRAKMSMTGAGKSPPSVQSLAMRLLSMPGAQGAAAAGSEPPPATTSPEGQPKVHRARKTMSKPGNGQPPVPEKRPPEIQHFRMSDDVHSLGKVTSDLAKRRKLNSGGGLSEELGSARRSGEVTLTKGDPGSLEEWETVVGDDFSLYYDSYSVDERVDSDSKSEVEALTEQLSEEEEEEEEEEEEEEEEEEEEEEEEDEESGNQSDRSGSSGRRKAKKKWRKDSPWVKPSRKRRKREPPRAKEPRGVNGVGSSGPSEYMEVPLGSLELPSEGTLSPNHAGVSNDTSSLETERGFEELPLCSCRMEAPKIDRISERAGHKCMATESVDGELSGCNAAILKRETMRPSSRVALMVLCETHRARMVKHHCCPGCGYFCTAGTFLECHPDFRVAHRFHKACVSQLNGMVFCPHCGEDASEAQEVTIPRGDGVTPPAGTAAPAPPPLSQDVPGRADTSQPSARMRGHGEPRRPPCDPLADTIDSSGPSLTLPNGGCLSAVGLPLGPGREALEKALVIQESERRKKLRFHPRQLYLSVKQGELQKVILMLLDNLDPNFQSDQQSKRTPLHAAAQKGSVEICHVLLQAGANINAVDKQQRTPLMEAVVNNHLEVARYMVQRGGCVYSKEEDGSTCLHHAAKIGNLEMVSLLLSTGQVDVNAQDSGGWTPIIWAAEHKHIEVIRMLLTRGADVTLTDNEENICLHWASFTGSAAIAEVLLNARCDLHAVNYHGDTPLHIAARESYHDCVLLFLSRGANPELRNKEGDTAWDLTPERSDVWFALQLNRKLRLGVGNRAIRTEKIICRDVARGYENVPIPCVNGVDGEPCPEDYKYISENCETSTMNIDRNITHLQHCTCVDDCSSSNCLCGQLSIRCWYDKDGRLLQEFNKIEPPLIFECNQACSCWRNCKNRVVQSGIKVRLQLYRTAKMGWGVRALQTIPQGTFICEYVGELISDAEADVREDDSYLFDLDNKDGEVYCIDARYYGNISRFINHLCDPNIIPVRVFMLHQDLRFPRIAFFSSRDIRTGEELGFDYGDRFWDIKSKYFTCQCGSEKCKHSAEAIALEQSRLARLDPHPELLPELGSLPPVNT
In short: as §1

GLP [3] = biological target: T1, GLP; experiment: GLP radioactive methyltransferase assay; format: biochemical; conditions: indicated concentrations, duplicate (Figure 4C)
In short: (§2)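 Enzyme activity was measured with a radioisotope-based MT HotSpot methyltransferase assay run by a contract laboratory. Test compounds were run at the indicated concentrations, in duplicate. Data are mean ± SD of the two duplicate experiments.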

K562 cells = experiment: Cell viability assay; format: cell-based; conditions: 7 days treatment, WST-8 (CCK-8)
In short: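 K562 cells were grown at 37 °C in 5% CO2 and exposed to serial dilutions of the test compound for 7 days. Viability was read with CCK-8 (WST-8) as absorbance at 450 nm, with 690 nm as reference. IC50 came from curve fitting. Values are mean ± SD from four independent biological experiments.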

G9a mRNA = experiment: RT-qPCR of G9a mRNA in H1299 cells; format: cell-based; conditions: 3 μM, 24 h, normalized to DMSO
In short: (§3)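 H1299 cells were treated with DMSO or test compound at 3 μM for 24 h. Total RNA was extracted and reverse-transcribed to cDNA. qPCR used gene-specific primers for G9a and GLP, and a GAPDH primer set was included.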

G9a [4] = biological target: T2, G9a; experiment: G9a radioactive methyltransferase assay; format: biochemical; conditions: indicated concentrations, duplicate (Figure 4B)
In short: as §2

GLP mRNA = experiment: RT-qPCR of GLP mRNA in H1299 cells; format: cell-based; conditions: 3 μM, 24 h, normalized to DMSO
In short: as §3

GLP degradation, in words (GLP [1]; 22Rv1 cells, 0.3 or 3 μM) | G9a degradation, in words (G9a [2]; 22Rv1 cells, 0.3 or 3 μM) | inhibition of GLP enzymatic activity (GLP [3]) | inhibition of G9a enzymatic activity (G9a [4]) | SMILES | further results
little or no degradation | little or no degradation |  |  | COc1cc2c(NC3CCN(CCCC(=O)NCCOCCOCCOCCC(=O)N[C@H](C(=O)N4C[C@H](O)C[C@H]4C(=O)NCc4ccc(-c5scnc5C)cc4)C(C)(C)C)CC3)nc(N3CCC(F)(F)CC3)nc2cc1OCCCN1CCCC1 [Compound 13, (2S,4R)-1-((S)-2-(tert-butyl)-20-(4-((2-(4,4-difluoropiperidin-1-yl)-6-methoxy-7-(3-(pyrrolidin-1-yl)propoxy)quinazolin-4-yl)amino)piperidin-1-yl)-4,17-dioxo-7,10,13-trioxa-3,16-diazaicosanoyl)-4-hydroxy-N-(4-(4-methylthiazol-5-yl)benzyl)pyrrolidine-2-carboxamide] | 
moderate | moderate |  |  | COc1cc2c(NC3CCN(CCCC(=O)NCCC(=O)N[C@H](C(=O)N4C[C@H](O)C[C@H]4C(=O)NCc4ccc(-c5scnc5C)cc4)C(C)(C)C)CC3)nc(N3CCC(F)(F)CC3)nc2cc1OCCCN1CCCC1 [Compound 1, (2S,4R)-1-((S)-2-(3-(4-(4-((2-(4,4-difluoropiperidin-1-yl)-6-methoxy-7-(3-(pyrrolidin-1-yl)propoxy)quinazolin-4-yl)amino)piperidin-1-yl)butanamido)propanamido)-3,3-dimethylbutanoyl)-4-hydroxy-N-(4-(4-methylthiazol-5-yl)benzyl)pyrrolidine-2-carboxamide] | 
 |  | similarly inhibited | similarly inhibited | COc1cc2c(NC3CCN(C(C)C)CC3)nc(N3CCC(F)(F)CC3)nc2cc1OCCCN1CCCC1 [UNC0642, reference compound] | GI50 of cell growth inhibition (IC50 in the figure) (K562 cells): unable to suppress cell proliferation; mRNA levels of G9a (G9a mRNA): did not significantly alter; GLP degradation, in words (GLP [1]; K562 cells, 3 μM): did not degrade; G9a degradation, in words (G9a [2]; K562 cells, 3 μM): did not degrade; mRNA levels of GLP (GLP mRNA): did not significantly alter
 | did not degrade |  |  | COc1cc2c(NC3CCN(CCCC(=O)NCCOCCC(=O)N[C@H](C(=O)N4C[C@H](O)C[C@H]4C(=O)NCc4ccc(-c5scnc5C)cc4)C(C)(C)C)CC3)nc(N3CCC(F)(F)CC3)nc2cc1OCCCN1CCCC1 [Compound 11, (2S,4R)-1-((S)-2-(3-(2-(4-(4-((2-(4,4-difluoropiperidin-1-yl)-6-methoxy-7-(3-(pyrrolidin-1-yl)propoxy)quinazolin-4-yl)amino)piperidin-1-yl)butanamido)ethoxy)propanamido)-3,3-dimethylbutanoyl)-4-hydroxy-N-(4-(4-methylthiazol-5-yl)benzyl)pyrrolidine-2-carboxamide] | 
 |  | similarly inhibited | similarly inhibited | COc1cc2c(NC3CCN(CCCC(=O)NCCCCCCCCCCCC(=O)N[C@H](C(=O)N4C[C@@H](O)C[C@@H]4C(=O)NCc4ccc(-c5scnc5C)cc4)C(C)(C)C)CC3)nc(N3CCC(F)(F)CC3)nc2cc1OCCCN1CCCC1 [Compound 14, (2R,4S)-1-((S)-2-(12-(4-(4-((2-(4,4-difluoropiperidin-1-yl)-6-methoxy-7-(3-(pyrrolidin-1-yl)propoxy)quinazolin-4-yl)amino)piperidin-1-yl)butanamido)dodecanamido)-3,3-dimethylbutanoyl)-4-hydroxy-N-(4-(4-methylthiazol-5-yl)benzyl)pyrrolidine-2-carboxamide] | 
little or no degradation | little or no degradation |  |  | COc1cc2c(NC3CCN(CCCC(=O)NCCOCCOCCC(=O)N[C@H](C(=O)N4C[C@H](O)C[C@H]4C(=O)NCc4ccc(-c5scnc5C)cc4)C(C)(C)C)CC3)nc(N3CCC(F)(F)CC3)nc2cc1OCCCN1CCCC1 [Compound 12, (2S,4R)-1-((S)-2-(tert-butyl)-17-(4-((2-(4,4-difluoropiperidin-1-yl)-6-methoxy-7-(3-(pyrrolidin-1-yl)propoxy)quinazolin-4-yl)amino)piperidin-1-yl)-4,14-dioxo-7,10-dioxa-3,13-diazaheptadecanoyl)-4-hydroxy-N-(4-(4-methylthiazol-5-yl)benzyl)pyrrolidine-2-carboxamide] | 
